Converted amounts (≈) assume the structure as drawn. Where a SMILES comes first, the peptide text is derived from it. [ ]: non-standard residue; d: D form. 3Abz = Nc1cccc(C(=O)O)c1; Orn = NCCC[CH](N)C(=O)O
Experiments:
Staphylococcus aureus [1] = test: Antibacterial activity against methicillin-resistant Staphylococcus aureus ATCC BAA-1720 assessed as growth inhibition after 18 hrs by CLSI microdilution broth assay; format: functional; conditions: ATCC BAA-1720, 18 h
Method in brief: (§1)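 Modified CLSI broth microdilution in Mueller-Hinton broth. Wells held 90 µL of about 2 × 10^5 CFU/mL inoculum plus 10 µL of serially diluted peptidomimetic, range 0.7-100 µg/mL. Plates were incubated overnight with agitation at 37 °C and absorbance read at 600 nm after 18 h. Controls: inoculum without compound, and uninoculated broth. Run in triplicate.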

[2] = tested on: Staphylococcus epidermidis; test: Antibacterial activity against methicillin-resistant Staphylococcus epidermidis ATCC 51625 assessed as growth inhibition after 18 hrs by CLSI microdilution broth assay; format: functional; conditions: ATCC 51625, 18 h; method in brief: as §1
Escherichia coli = test: Antibacterial activity against Escherichia coli MTCC 723 assessed as growth inhibition after 18 hrs by CLSI microdilution broth assay; format: functional; conditions: MTCC 723, 18 h
[3] = Induction of hemolysis in human RBC assessed as hemoglobin release after 1 hr by microtiter plate reader analysis; format: cell-based, Erythrocyte; conditions: for HC10: erythrocyte, 1 h; for HC50 at 1 h: red blood cells
Method in brief: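 Freshly isolated human RBCs washed three times in PBS (35 mM phosphate, 150 mM NaCl, pH 7.2) and used as a 4% (v/v) suspension. Mixed 1:1 with twofold serial dilutions of compound, incubated 1 h at 37 °C without agitation, then centrifuged. Supernatant A540 read. PBS defined 0% and 1% Triton X-100 defined 100% lysis; HC50 and HC10 derived.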

Pseudomonas aeruginosa = test: Antibacterial activity against Pseudomonas aeruginosa MTCC 2295 assessed as growth inhibition after 18 hrs by CLSI microdilution broth assay; format: functional; conditions: MTCC 2295, 18 h
[4] = Retention time of the compound by HPLC analysis; format: physicochemical
Method in brief: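 Analytical RP-HPLC on a C18 column (5 µm, 4.6 × 250 mm) at room temperature. Run a linear gradient of 0.5-60% acetonitrile containing 0.05% TFA against water containing 0.05% TFA at 0.5 mL/min.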

Bacillus subtilis = test: Antibacterial activity against Bacillus subtilis MTCC 2763 assessed as growth inhibition after 18 hrs by CLSI microdilution broth assay; format: functional; conditions: MTCC 2763, 18 h
Staphylococcus aureus [5] = test: Antibacterial activity against Staphylococcus aureus MTCC 3160 assessed as growth inhibition after 18 hrs by CLSI microdilution broth assay; format: functional; conditions: MTCC 3160, 18 h
[6] = Selectivity ratio of HC50 for hemolysis in human RBC to MIC for Staphylococcus aureus

SMILES	MIC (Staphylococcus aureus [1]) [µg/mL]	MIC [2] [µg/mL]	MIC (Escherichia coli) [µg/mL]	HC10 [3] [µg/mL]	HC50 at 1 h [3] [µg/mL]	MIC (Pseudomonas aeruginosa) [µg/mL]	Retention_time [4] [min]	MIC (Bacillus subtilis) [µg/mL]	MIC (Staphylococcus aureus [5]) [µg/mL]	Selectivity ratio [6]
N=C(N)NCCCC(NC(=O)c1cccc(NC(=O)C(N)Cc2c[nH]c3ccccc23)c1)C(N)=O (centres undefined)	> 200	> 200	> 200	400	> 500	> 200	26.553	> 200	> 200	
N=C(N)NCCCC(NC(=O)C(Cc1ccccc1)NC(=O)c1cccc(NC(=O)C(Cc2ccccc2)NC(=O)C(CCCNC(=N)N)NC(=O)C(N)Cc2ccccc2)c1)C(N)=O (centres undefined) (H-FRF[3Abz]FR-NH2; configuration not given here)	125 (≈ 140 µM)	120 (≈ 135 µM)	> 200	125	310	> 200	26.225	150 (≈ 169 µM)	120 (≈ 135 µM)	2.58
NCCCC(NC(=O)C(Cc1ccccc1)NC(=O)c1cccc(NC(=O)C(Cc2ccccc2)NC(=O)C(CCCN)NC(=O)C(N)Cc2ccccc2)c1)C(N)=O (centres undefined) (H-F[Orn]F[3Abz]F[Orn]-NH2; configuration not given here)	> 200	> 200	> 200	180	400	> 200	25.038	> 200	150 (≈ 186 µM)	2.66
N=C(N)NCCCC(N)C(=O)NC(CCCNC(=N)N)C(=O)NC(Cc1ccccc1)C(=O)Nc1cccc(C(=O)NC(Cc2ccccc2)C(=O)NC(CCCNC(=N)N)C(N)=O)c1 (centres undefined) (H-RRF[3Abz]FR-NH2; configuration not given here)	150 (≈ 167 µM)	170 (≈ 189 µM)	> 200	130	375	> 200	24.871	200 (≈ 222 µM)	150 (≈ 167 µM)	2.5
N=C(N)NCCCC(N)C(=O)NC(CCCNC(=N)N)C(=O)NC(Cc1c[nH]c2ccccc12)C(=O)NC(Cc1c[nH]c2ccccc12)C(=O)NC(CCCNC(=N)N)C(N)=O (centres undefined) (H-RRWWR-NH2; configuration not given here)	25 (≈ 29.1 µM)	20 (≈ 23.3 µM)	75 (≈ 87.4 µM)	90	240	100 (≈ 117 µM)	29.606	70 (≈ 81.6 µM)	25 (≈ 29.1 µM)	9.6
N=C(N)NCCCC(N)C(=O)NC(CCCNC(=N)N)C(=O)NC(Cc1c[nH]c2ccccc12)C(=O)Nc1cccc(C(=O)NC(Cc2c[nH]c3ccccc23)C(=O)NC(CCCNC(=N)N)C(N)=O)c1 (centres undefined) (H-RRW[3Abz]WR-NH2; configuration not given here)	5 (≈ 5.12 µM)	6.25 (≈ 6.4 µM)	17.5 (≈ 17.9 µM)	100	355	25 (≈ 25.6 µM)	27.402	25 (≈ 25.6 µM)	6.25 (≈ 6.4 µM)	56.8
N=C(N)NCCCC(N)C(=O)NC(Cc1c[nH]c2ccccc12)C(=O)NC(CCCNC(=N)N)C(=O)Nc1cccc(C(=O)NC(Cc2c[nH]c3ccccc23)C(=O)NC(CCCNC(=N)N)C(N)=O)c1 (centres undefined) (H-RWR[3Abz]WR-NH2; configuration not given here)	40 (≈ 40.9 µM)	50 (≈ 51.2 µM)	120 (≈ 123 µM)	210	400	120 (≈ 123 µM)	27.446	125 (≈ 128 µM)	50 (≈ 51.2 µM)	8
N=C(N)NCCCC(N)C(=O)NC(Cc1c[nH]c2ccccc12)C(=O)NC(Cc1c[nH]c2ccccc12)C(=O)Nc1cccc(C(=O)NC(CCCNC(=N)N)C(=O)NC(CCCNC(=N)N)C(N)=O)c1 (centres undefined) (H-RWW[3Abz]RR-NH2; configuration not given here)	25 (≈ 25.6 µM)	25 (≈ 25.6 µM)	70 (≈ 71.6 µM)	255	420	75 (≈ 76.8 µM)	26.96	75 (≈ 76.8 µM)	25 (≈ 25.6 µM)	16.8
N=C(N)NCCCC(N)C(=O)NC(Cc1c[nH]c2ccccc12)C(=O)Nc1cccc(C(=O)NC(CCCNC(=N)N)C(N)=O)c1 (centres undefined) (H-RW[3Abz]R-NH2; configuration not given here)	60 (≈ 94.5 µM)	70 (≈ 110 µM)	70 (≈ 110 µM)	205	500	75 (≈ 118 µM)	23.821	100 (≈ 158 µM)	50 (≈ 78.8 µM)	10
N=C(N)NCCCC(N)C(=O)NC(Cc1c[nH]c2ccccc12)C(=O)Nc1cccc(C(=O)NC(CCCNC(=N)N)C(=O)NC(CCCNC(=N)N)C(N)=O)c1 (centres undefined) (H-RW[3Abz]RR-NH2; configuration not given here)	75 (≈ 94.8 µM)	75 (≈ 94.8 µM)	100 (≈ 126 µM)	350	> 500	75 (≈ 94.8 µM)	22.534	100 (≈ 126 µM)	70 (≈ 88.5 µM)	> 7.14
N=C(N)NCCCC(N)C(=O)NC(Cc1c[nH]c2ccccc12)C(=O)Nc1cccc(C(=O)NC(Cc2c[nH]c3ccccc23)C(=O)NC(CCCNC(=N)N)C(N)=O)c1 (centres undefined) (H-RW[3Abz]WR-NH2; configuration not given here)	10 (≈ 12.2 µM)	12.5 (≈ 15.2 µM)	40 (≈ 48.7 µM)	250	410	50 (≈ 60.9 µM)	23.89	50 (≈ 60.9 µM)	12.5 (≈ 15.2 µM)	32.8
N=C(N)NCCCC(NC(=O)C(Cc1c[nH]c2ccccc12)NC(=O)c1cccc(NC(=O)C(CCCNC(=N)N)NC(=O)C(CCCNC(=N)N)NC(=O)C(N)Cc2c[nH]c3ccccc23)c1)C(N)=O (centres undefined) (H-WRR[3Abz]WR-NH2; configuration not given here)	12.5 (≈ 12.8 µM)	10 (≈ 10.2 µM)	50 (≈ 51.2 µM)	190	380	50 (≈ 51.2 µM)	27.66	70 (≈ 71.6 µM)	15 (≈ 15.4 µM)	25.3
N=C(N)NCCCC(NC(=O)C(CCCNC(=N)N)NC(=O)c1cccc(NC(=O)C(Cc2c[nH]c3ccccc23)NC(=O)C(CCCNC(=N)N)NC(=O)C(N)Cc2c[nH]c3ccccc23)c1)C(N)=O (centres undefined) (H-WRW[3Abz]RR-NH2; configuration not given here)	25 (≈ 25.6 µM)	25 (≈ 25.6 µM)	60 (≈ 61.4 µM)	140	370	70 (≈ 71.6 µM)	27.324	40 (≈ 40.9 µM)	25 (≈ 25.6 µM)	14.8
N=C(N)NCCCC(NC(=O)c1cccc(NC(=O)C(CCCNC(=N)N)NC(=O)C(N)Cc2c[nH]c3ccccc23)c1)C(N)=O (centres undefined) (H-WR[3Abz]R-NH2; configuration not given here)	150 (≈ 236 µM)	200 (≈ 315 µM)	200 (≈ 315 µM)	300	> 500	> 200	24.184	200 (≈ 315 µM)	150 (≈ 236 µM)	> 3.3
N=C(N)NCCCC(NC(=O)C(CCCNC(=N)N)NC(=O)c1cccc(NC(=O)C(CCCNC(=N)N)NC(=O)C(N)Cc2c[nH]c3ccccc23)c1)C(N)=O (centres undefined) (H-WR[3Abz]RR-NH2; configuration not given here)	120 (≈ 152 µM)	100 (≈ 126 µM)	> 200	325	> 500	> 200	22.64	170 (≈ 215 µM)	100 (≈ 126 µM)	> 5
NCCCC(N)C(=O)NC(CCCN)C(=O)NC(Cc1ccccc1)C(=O)Nc1cccc(C(=O)NC(Cc2ccccc2)C(=O)NC(CCCN)C(N)=O)c1 (centres undefined) (H-[Orn][Orn]F[3Abz]F[Orn]-NH2; configuration not given here)	> 200	> 200	> 200	210	490	> 200	23.313	> 200	> 200	
CN[C@H](CC(C)C)C(=O)N[C@H]1C(=O)N[C@@H](CC(N)=O)C(=O)N[C@H]2C(=O)N[C@H]3C(=O)N[C@H](C(=O)N[C@H](C(=O)O)c4cc(O)cc(O)c4-c4cc3ccc4O)[C@H](O)c3ccc(c(Cl)c3)Oc3cc2cc(c3O[C@@H]2O[C@H](CO)[C@@H](O)[C@H](O)[C@H]2O[C@H]2C[C@](C)(N)[C@H](O)[C@H](C)O2)Oc2ccc(cc2Cl)[C@H]1O [VANCOMYCIN]	1.5 (≈ 1.04 µM)									

— ChEMBL document CHEMBL3286351, “Antibacterial evaluation of structurally amphipathic, membrane active small cationic peptidomimetics: synthesized by incorporating 3-amino benzoic acid as peptidomimetic element” (Eur J Med Chem, 2014)
